Series [1] concerns Rattus norvegicus. In words: Cmax in Sprague-Dawley rat assessed as Tizoxanide level in plasma at 30 mg/kg, po administered as single dose. It is filed as ADME, organism-based. Also noted: dose 30 mg/kg, route oral. Particulars: in vivo. The method in brief: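 Rats in groups of three received one compound as a single oral dose (30 mg/kg) or a single intravenous injection (6 mg/kg), with four compounds studied separately. Serial blood samples were drawn at 5, 10, 15 and 30 min and at 1, 2, 4, 8, 23 and 24 h post-dose. Plasma parent drug and metabolites were quantified and PK parameters were derived.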

Series [2] deals with Rattus norvegicus. As to the kind of experiment: Oral bioavailability in Sprague-Dawley rat assessed as Tizoxanide-glucuronide level at 28 mg/kg. It is filed as ADME, organism-based. Particulars: in vivo. The method in brief: (§1)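 Rats in groups of three got a single oral dose (30 mg/kg) or a single intravenous injection (6 mg/kg). Serial blood samples were taken at 5, 10, 15 and 30 min and at 1, 2, 4, 8, 23 and 24 h post-dose for plasma drug and glucuronide levels. Bioavailability came from oral versus intravenous AUC after dose correction to 30 mg/kg.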

The test system of series [3] is Rattus norvegicus. In words: AUC (0 to t) in Sprague-Dawley rat assessed as tizoxanide-glucuronide level in plasma at 30 mg/kg, po administered as single dose. It is filed as ADME, organism-based. The conditions noted are these: in vivo. The method in brief:
(§2)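 Plasma tizoxanide and tizoxanide glucuronide were measured and PK parameters derived. AUCs were dose-corrected to 30 mg/kg for bioavailability.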

Series [4] has as its system Rattus norvegicus. As to the kind of experiment: AUC (0 to t) in Sprague-Dawley rat assessed as Tizoxanide level in plasma at 6 mg/kg, iv administered as single dose. It is filed as ADME, organism-based. Particulars: in vivo. The method in brief: as §2
Series [5] deals with Rattus norvegicus. As to the kind of experiment: Tmax in Sprague-Dawley rat assessed as Tizoxanide in plasma at 6.3 mg/kg, iv administered as single dose. It is filed as ADME, organism-based. The conditions noted are these: in vivo. The method in brief: as §1
Series [6] deals with Rattus norvegicus. In words: Toxicity in Sprague-Dawley rat assessed as increase in spleen to body weight ratio at 75 mg/kg administered as oral gavage qd for 28 consecutive days measured on day 29. It is filed as organism-based. The conditions noted are these: in vivo. The method in brief:
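Sub-acute study in Sprague-Dawley rats dosed orally with a suspension at 10, 30 and 75 mg/kg once daily for 28 consecutive days. Four groups of up to 30 rats each (15M/15F).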

Series [7] relates to Canis familiaris. As to the kind of experiment: Toxicity in Beagle dog assessed as emesis at 25 mg/kg, po administered as gelatin capsule once daily for 28 days measured on day 29. It is filed as organism-based, Canis lupus familiaris. Particulars: in vivo, 672 h. The method in brief:
(§3)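 Sub-acute study in Beagle dogs dosed orally by gelatin capsule at 5, 15 and 25 mg/kg once a day for 28 consecutive days.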

For series [8], the system named is Canis familiaris. In words: Toxicity in Beagle dog assessed as decrease in cholesterol level up to 25 mg/kg, po administered as gelatin capsule once daily for 28 days measured on day 29. It is filed as organism-based, Canis lupus familiaris. Particulars: in vivo, 672 h. The method in brief:
as §3

Series [9] relates to Canis familiaris. In words: Toxicity in Beagle dog up to 25 mg/kg, po administered as gelatin capsule once daily for 28 days measured on day 29 followed by two weeks of recovery period. It is filed as organism-based, Canis lupus familiaris. The conditions noted are these: in vivo, 672 h. The method in brief:
as §3

Each structure is given as a SMILES string.

The source of these data is ChEMBL document CHEMBL3997766, “Synthesis and pre-clinical studies of new amino-acid ester thiazolide prodrugs” (Eur J Med Chem, 2017).

The term Cmax denotes the maximum level reached in the sampled fluid or tissue. As usually defined, the Tmax is the time at which the peak concentration occurs. Consider `CC(C)(C)[C@H](N)C(=O)Oc1ccccc1C(=O)Nc1ncc([N+](=O)[O-])s1.Cl`, for which the highest concentration (Cmax) in the series with Rattus norvegicus [1] is 6.19 µg/mL. Besides, the F with Rattus norvegicus [2] was 13%. Besides, the AUCt is 23.6 µg·h/mL with Rattus norvegicus [3] and 5.21 µg·h/mL with Rattus norvegicus [4]. Further, the Tmax in the series on Rattus norvegicus [5] is recorded as 5 min. Also, the Activity entry in the series with Rattus norvegicus [6] was “Toxic”; with Canis familiaris [7] it was “Toxic”; with Canis familiaris [8] it was “Toxic”; with Canis familiaris [9], “Non-Toxic”.
